Active and inactive are the calls of the source. The rule behind the calls is not given here.
Assays:
Rattus norvegicus = assay: Antipsychotic activity in Sprague-Dawley rat assessed as ability to reverse apomorphine effect on prepulse inhibition of the startle response at 1 mg/kg, sc; assay type: functional, organism-based; set-up: dose 1 mg/kg
Summary of the method: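 Male Sprague-Dawley rats, 250-300 g, habituated a day before. Drug in water or saline sc (1 mL/kg) 25 min, apomorphine 1.0 mg/kg 5 min pre-test; muscarinic agonists 0.1-3 mg/kg. Session of 15 each pulse-alone (120 dB, 100 ms) and pulse preceded 200 ms by 20 ms prepulse 12 dB above 70 dB background; 12 rats/group; %PPI calculated.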

[1] = biological target: T1, Muscarinic acetylcholine receptor M2 (Homo sapiens, UniProt P08172); assay: Inhibition of [3H](R)-QNB binding to human M2 receptor expressed in A9 L cells; assay type: cell-based, A9L
T1 sequence (P08172 whole entry): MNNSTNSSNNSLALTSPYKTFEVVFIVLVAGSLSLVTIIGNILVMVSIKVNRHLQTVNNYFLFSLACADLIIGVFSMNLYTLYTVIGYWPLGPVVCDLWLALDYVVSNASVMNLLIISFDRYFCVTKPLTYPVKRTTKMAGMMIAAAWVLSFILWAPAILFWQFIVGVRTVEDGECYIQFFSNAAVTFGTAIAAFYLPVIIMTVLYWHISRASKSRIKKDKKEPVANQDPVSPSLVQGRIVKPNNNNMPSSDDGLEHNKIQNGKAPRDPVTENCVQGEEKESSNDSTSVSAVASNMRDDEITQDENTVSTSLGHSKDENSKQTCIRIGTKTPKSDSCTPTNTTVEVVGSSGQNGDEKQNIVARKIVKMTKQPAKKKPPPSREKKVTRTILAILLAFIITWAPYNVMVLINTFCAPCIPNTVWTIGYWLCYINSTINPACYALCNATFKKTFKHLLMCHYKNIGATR
Summary of the method: (§1)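 Membranes from A9 L cells expressing the receptor; 0.1 nM [3H]-(R)-QNB with 14 concentrations of test ligand (0.01 nM to 3 mM) in 25 mM sodium phosphate pH 7.4, 5 mM MgCl2, 2 h room temperature; nonspecific binding with 1000-fold excess unlabeled (R)-QNB.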

[2] = biological target: T2, Muscarinic acetylcholine receptor M3 (Homo sapiens, UniProt P20309); assay: Inhibition of [3H](R)-QNB binding to human M3 receptor expressed in A9 L cells; assay type: cell-based, A9L
Target sequence in this assay (P20309 whole entry): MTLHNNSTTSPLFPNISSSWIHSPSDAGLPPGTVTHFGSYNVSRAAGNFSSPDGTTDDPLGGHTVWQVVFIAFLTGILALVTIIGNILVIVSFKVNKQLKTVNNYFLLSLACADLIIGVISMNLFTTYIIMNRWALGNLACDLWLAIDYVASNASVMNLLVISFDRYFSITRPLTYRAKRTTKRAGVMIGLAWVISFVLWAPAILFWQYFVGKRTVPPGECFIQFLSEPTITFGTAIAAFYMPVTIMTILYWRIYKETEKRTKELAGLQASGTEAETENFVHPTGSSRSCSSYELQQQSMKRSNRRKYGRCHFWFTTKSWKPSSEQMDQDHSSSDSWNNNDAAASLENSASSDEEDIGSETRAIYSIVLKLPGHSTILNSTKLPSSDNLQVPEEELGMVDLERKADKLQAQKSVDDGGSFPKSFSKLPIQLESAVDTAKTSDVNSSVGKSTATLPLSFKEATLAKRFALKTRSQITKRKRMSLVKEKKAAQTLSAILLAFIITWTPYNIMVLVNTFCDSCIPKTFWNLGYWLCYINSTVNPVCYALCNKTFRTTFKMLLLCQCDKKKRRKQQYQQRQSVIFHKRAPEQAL

[3] = biological target: T3, Muscarinic acetylcholine receptor M1 (Homo sapiens) (UniProt P11229); assay: Agonist activity at human M1 receptor expressed in A9 L cells assessed as stimulation of phosphoinositide hydrolysis relative to carbachol; assay type: functional, cell-based; settings: L929
T3 sequence (whole entry): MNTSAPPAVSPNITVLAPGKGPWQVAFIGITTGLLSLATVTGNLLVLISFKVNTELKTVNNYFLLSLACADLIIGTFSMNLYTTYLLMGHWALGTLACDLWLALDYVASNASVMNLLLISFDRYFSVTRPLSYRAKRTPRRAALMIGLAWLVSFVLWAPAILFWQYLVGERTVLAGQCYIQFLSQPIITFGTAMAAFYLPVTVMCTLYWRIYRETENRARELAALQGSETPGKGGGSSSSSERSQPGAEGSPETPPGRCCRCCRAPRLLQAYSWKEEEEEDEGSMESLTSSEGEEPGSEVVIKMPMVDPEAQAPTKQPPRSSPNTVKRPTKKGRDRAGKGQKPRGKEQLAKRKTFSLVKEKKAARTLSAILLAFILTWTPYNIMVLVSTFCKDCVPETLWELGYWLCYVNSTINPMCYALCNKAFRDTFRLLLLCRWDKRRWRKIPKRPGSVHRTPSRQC
Summary of the method: (§2)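 A9 L cells stably expressing the receptor, seeded 24 h, labelled overnight with 10 µCi/mL [3H]inositol in inositol-free DMEM; ligands in HBSS with 10 mM LiCl, 20 mM HEPES, 37 °C, 1 h; formic acid extraction, inositol phosphates counted by SPA beads.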

[4] = biological target: T4, Muscarinic acetylcholine receptor M2 (Homo sapiens) (UniProt P08172); assay: Activity at human M2 receptor assessed as inhibition of forskolin-stimulated cAMP accumulation relative to carbachol; assay type: functional
T4 sequence (whole entry): T1 sequence (P08172 whole entry)

[5] = biological target: T5, Muscarinic acetylcholine receptor M4 (Homo sapiens, UniProt P08173); assay: Activity at human M4 receptor assessed as inhibition of forskolin-stimulated cAMP accumulation; assay type: functional
T5 sequence (P08173 whole entry): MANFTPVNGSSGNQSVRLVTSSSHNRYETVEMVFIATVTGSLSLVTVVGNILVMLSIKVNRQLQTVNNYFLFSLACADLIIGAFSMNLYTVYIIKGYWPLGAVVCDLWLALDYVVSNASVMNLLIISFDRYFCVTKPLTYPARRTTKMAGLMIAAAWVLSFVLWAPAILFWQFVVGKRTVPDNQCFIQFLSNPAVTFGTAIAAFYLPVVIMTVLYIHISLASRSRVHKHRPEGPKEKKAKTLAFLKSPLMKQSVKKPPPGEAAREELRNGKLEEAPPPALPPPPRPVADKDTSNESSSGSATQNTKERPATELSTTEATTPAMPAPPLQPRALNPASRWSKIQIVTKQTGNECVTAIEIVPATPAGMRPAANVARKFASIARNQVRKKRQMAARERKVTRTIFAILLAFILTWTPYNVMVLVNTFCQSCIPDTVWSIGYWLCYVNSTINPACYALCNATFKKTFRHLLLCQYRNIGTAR

[6] = biological target: T2, Muscarinic acetylcholine receptor M3; assay: Agonist activity at human M3 receptor expressed in A9 L cells assessed as stimulation of phosphoinositide hydrolysis relative to carbachol; assay type: functional, cell-based; settings: L929; summary of the method: as §2
Target sequence in this assay (P20309 whole entry, looked up): as the sequence (P20309 whole entry) above

[7] = biological target: T6, Muscarinic acetylcholine receptor M5 (Homo sapiens, UniProt P08912); assay: Inhibition of [3H](R)-QNB binding to human M5 receptor expressed in A9 L cells; assay type: cell-based, A9L; summary of the method: as §1
T6 sequence (P08912 whole entry): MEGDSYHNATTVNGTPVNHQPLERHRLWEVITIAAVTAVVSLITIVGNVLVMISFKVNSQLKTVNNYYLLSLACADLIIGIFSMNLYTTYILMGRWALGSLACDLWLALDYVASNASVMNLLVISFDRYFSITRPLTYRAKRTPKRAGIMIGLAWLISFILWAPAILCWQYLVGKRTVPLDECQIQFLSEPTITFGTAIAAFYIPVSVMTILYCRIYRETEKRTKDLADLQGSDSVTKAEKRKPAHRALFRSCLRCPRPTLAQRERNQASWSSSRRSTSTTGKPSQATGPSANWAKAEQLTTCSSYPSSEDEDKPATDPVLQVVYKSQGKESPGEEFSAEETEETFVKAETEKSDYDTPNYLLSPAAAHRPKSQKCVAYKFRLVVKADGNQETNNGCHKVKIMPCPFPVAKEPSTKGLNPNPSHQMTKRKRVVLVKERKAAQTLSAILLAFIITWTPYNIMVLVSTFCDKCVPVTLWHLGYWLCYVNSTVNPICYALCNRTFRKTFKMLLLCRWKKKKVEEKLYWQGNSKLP

[8] = biological target: T7, Muscarinic acetylcholine receptor M5 (Homo sapiens) (UniProt P08912); assay: Agonist activity at human M5 receptor expressed in A9 L cells assessed as stimulation of phosphoinositide hydrolysis relative to carbachol; assay type: functional, cell-based; settings: L929; summary of the method: as §2
T7 sequence (whole entry): T6 sequence (P08912 whole entry)

[9] = biological target: T5, Muscarinic acetylcholine receptor M4; assay: Inhibition of [3H](R)-QNB binding to human M4 receptor expressed in A9 L cells; assay type: cell-based, A9L; summary of the method: as §1
[10] = biological target: T8, Muscarinic acetylcholine receptor M4 (Homo sapiens) (UniProt P08173); assay: Activity at human M4 receptor assessed as inhibition of forskolin-stimulated cAMP accumulation relative to carbachol; assay type: functional
T8 sequence (whole entry): T5 sequence (P08173 whole entry)

[11] = biological target: T9, Muscarinic acetylcholine receptor M1 (Homo sapiens, UniProt P11229); assay: Inhibition of [3H](R)-QNB binding to human M1 receptor expressed in A9 L cells; assay type: cell-based, A9L
T9 sequence (P11229 whole entry): T3 sequence (whole entry)

[12] = biological target: T9, Muscarinic acetylcholine receptor M1; assay: Agonist activity at human M1 receptor expressed in A9 L cells assessed as stimulation of phosphoinositide hydrolysis; assay type: functional, cell-based, L929
[13] = biological target: T1, Muscarinic acetylcholine receptor M2; assay: Activity at human M2 receptor assessed as inhibition of forskolin-stimulated cAMP accumulation; assay type: functional
[14] = biological target: T7, Muscarinic acetylcholine receptor M5 (Homo sapiens); assay: Agonist activity at human M5 receptor expressed in A9 L cells assessed as stimulation of phosphoinositide hydrolysis at 100 uM relative to carbachol; assay type: functional, cell-based; settings: L929
[15] = biological target: T4, Muscarinic acetylcholine receptor M2 (Homo sapiens); assay: Activity at human M2 receptor assessed as inhibition of forskolin-stimulated cAMP accumulation at 1 mM relative to carbachol; assay type: functional
[16] = biological target: T8, Muscarinic acetylcholine receptor M4 (Homo sapiens); assay: Activity at human M4 receptor assessed as inhibition of forskolin-stimulated cAMP accumulation at 1 mM relative to carbachol; assay type: functional
[17] = biological target: T2, Muscarinic acetylcholine receptor M3; assay: Antagonist activity at human M3 receptor assessed as inhibition of carbachol […]; settings: read-out: pA2 (converted)
Target sequence in this assay (P20309 whole entry): as the sequence (P20309 whole entry) above

Row | SMILES | Activity (Rattus norvegicus) | Ki [1] [nM] | Ki [2] [nM] | Smax [3] [%] | Imax [4] | IC50 [5] [µM] | Activity [6] | Ki [7] [nM] | Activity [8] | Ki [9] [nM] | Imax [10] [%] | Ki [11] [nM] | EC50 [12] [nM] | Smax [8] [%] | IC50 [13] [nM] | Smax [14] [%] | Imax [15] [%] | Imax [16] [%] | Kb [17] [nM]
1 | Clc1ccc2c(c1)N=C(N1CCNCC1)c1ccccc1N2 | inactive | – | – | – | – | – | – | – | – | – | – | – | – | – | – | – | – | – | –
2 | COc1nsc(OCCCOCCCOCCCOc2nsnc2C2=CCCN(C)C2)n1 | – | 63.1 | 200 | 27 | inactive | 6.31 | inactive | 251 | inactive | 158 | 130 | 63.1 | 501 | – | – | – | – | – | –
3 | CN1CCC=C(c2nsnc2OCCOCCOCCOCCO)C1 | – | 316 | 316 | 7.9 | 86% | 25.1 | inactive | 3980 | – | 794 | 110 | 1000 | 794 | 7.4 | 7.94 | – | – | – | –
4 | COc1nsnc1OCCOCCOc1nsnc1C1=CCCN(C)C1 | – | 39.8 | 50.1 | 11 | 77% | 7.94 | inactive | 251 | – | 63.1 | 47 | 794 | 1000 | – | 79.4 | 0.83 | – | – | –
5 | COc1nsnc1OCCCOCCCOCCCOc1nsnc1C1=CCCN(C)C1 | – | 158 | 200 | 21 | – | – | inactive | 100 | – | 158 | – | 100 | 3160 | 0.6 | – | – | 130 | 260 | –
6 | COc1nsnc1OCCOCCOCCOCCOCCOc1nsnc1C1=CCCN(C)C1 | – | 2.51 | 1580 | 28 | 98% | 0.398 | inactive | 100 | – | 12.6 | 37 | 398 | 251 | – | 398 | 0.95 | – | – | 63.1
7 | CN1CCN(C2=Nc3cc(Cl)ccc3Nc3ccccc32)CC1 | Active | – | – | – | – | – | – | – | – | – | – | – | – | – | – | – | – | – | –
8 | COc1nsnc1OCCOCCOCCOc1nsnc1C1=CCCN(C)C1 | – | 39.8 | 251 | 13 | 110% | 7.94 | inactive | 631 | – | 79.4 | 100 | 316 | 794 | – | 3160 | 1.3 | – | – | –
9 | O=C(CCCN1CCC(O)(c2ccc(Cl)cc2)CC1)c1ccc(F)cc1 | Active | – | – | – | – | – | – | – | – | – | – | – | – | – | – | – | – | – | –
